Data as given in ChEMBL document CHEMBL2440017, “Discovery of a potent, selective, and orally bioavailable histamine H3 receptor antagonist SAR110068 for the treatment of sleep-wake disorders” (Bioorg Med Chem Lett, 2013).

Columns and labels:
[1] = tested on: Cynomolgus monkey; assay: Cardiotoxicity in cynomolgus monkey assessed as blood arterial pressure and heart rate at 10 mg/kg, iv; assay type: toxicity, organism-based, Macaca fascicularis; design: dose 10 mg/kg, route intravenous; conditions: in vivo
Method in brief: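 Anaesthetized cynomolgus monkeys dosed 10 mg/kg i.v. Arterial blood pressure, heart rate and ECG (PR, QRS, QTc intervals) monitored. Plasma drug sampled at 5, 15 and 30 min post-dose.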

[2] = Plasma concentration in cynomolgus monkey at 30 mg/kg, iv after 15 mins; assay type: ADME, organism-based, Macaca fascicularis; design: dose 30 mg/kg, route intravenous
[3] = tested on: Mus musculus; assay: Toxicity in mouse assessed as behavioral side effect at 10 to 30 mg/kg, po; assay type: organism-based; design: dose 10-30 mg/kg, route oral; conditions: in vivo
Method in brief: (§1)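 Acute oral behavioral safety evaluation in mice. Oral doses were 0, 10 and 30 mg/kg. Behavioral, neurologic and autonomic signs were scored.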

[4] = Ratio of AUC (0 to infinity) in OF1 mouse brain to AUC (0 to infinity) in OF1 mouse plasma at 2 mg/kg, iv; assay type: ADME, organism-based; design: dose 2 mg/kg, route intravenous; conditions: read-out: Ratio AUC
Method in brief: (§2)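 Male OF1 mice received 2 mg/kg i.v. (1.0 mg/mL in 50% 1-methyl-2-pyrrolidinone/saline) or 10 mg/kg p.o. (1.0 mg/mL in 5% DMSO/0.5% MC/0.2% Tween80). Plasma and brain AUC0-inf were measured, and the B/P ratio was calculated from i.v. AUC0-inf.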

[5] = Elimination half life in Sprague-Dawley rat plasma at 2 mg/kg, iv; assay type: ADME, organism-based; design: dose 2 mg/kg, route intravenous; conditions: read-out: beta t1/2 (converted)
Method in brief: (§3)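 Male OF1 mice or male Sprague-Dawley rats, single 2 mg/kg i.v. dose. Mouse vehicle 50% 1-methyl-2-pyrrolidinone in saline at 1.0 mg/mL; rat vehicle saline at 0.5 mg/mL. Plasma and brain levels followed over time; AUC0-inf, t1/2 and clearance derived from exposure. Brain/plasma ratio uses i.v. AUC0-inf.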

[6] = Plasma concentration in cynomolgus monkey at 10 mg/kg, iv after 15 mins; assay type: ADME, organism-based, Macaca fascicularis; design: dose 10 mg/kg, route intravenous
Method in brief: (§4)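 Anaesthetized cynomolgus monkeys were dosed 10 mg/kg i.v. Plasma drug concentrations were measured at 5, 15 and 30 min post-dose, alongside arterial pressure, heart rate and ECG intervals.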

[7] = AUC (0 to infinity) in Sprague-Dawley rat brain at 2 mg/kg, iv; assay type: ADME, organism-based; design: dose 2 mg/kg, route intravenous, time infinity; method in brief: as §3
[8] = Plasma concentration in cynomolgus monkey at 10 mg/kg, iv after 5 mins; assay type: ADME, organism-based, Macaca fascicularis; design: dose 10 mg/kg, route intravenous; method in brief: as §4
[9] = AUC in OF1 mouse plasma at 10 mg/kg, po; assay type: ADME, organism-based; design: dose 10 mg/kg, route oral
Method in brief: (§5)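 Oral gavage at 10 mg/kg to male OF1 mice (vehicle 5% DMSO/0.5% MC/0.2% Tween80, 1.0 mg/mL) or male Sprague-Dawley rats (vehicle 0.5% MC/0.2% Tween80, 1.0 mg/mL). Plasma and brain exposure and half-life determined.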

[10] = molecular target: Cytochrome P450 2C9 (Homo sapiens, UniProt P11712); assay: Inhibition of CYP2C9 (unknown origin); assay type: ADME
[11] = Genotoxicity in micronucleus (unknown origin) at 5 to 950 ug/ml in presence of human liver microsomes; assay type: toxicity, Microsome
Method in brief: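 Ames II and micronucleus tests, Ames over 3–1000 µg/mL and MNT over 5–950 µg/mL. Each run with and without metabolic activation by human liver microsome preparations.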

[12] = molecular target: T1, Cytochrome P450 1A2 (Homo sapiens, UniProt P05177); assay: Inhibition of CYP1A2 (unknown origin); assay type: ADME
T1 sequence (P05177 whole entry): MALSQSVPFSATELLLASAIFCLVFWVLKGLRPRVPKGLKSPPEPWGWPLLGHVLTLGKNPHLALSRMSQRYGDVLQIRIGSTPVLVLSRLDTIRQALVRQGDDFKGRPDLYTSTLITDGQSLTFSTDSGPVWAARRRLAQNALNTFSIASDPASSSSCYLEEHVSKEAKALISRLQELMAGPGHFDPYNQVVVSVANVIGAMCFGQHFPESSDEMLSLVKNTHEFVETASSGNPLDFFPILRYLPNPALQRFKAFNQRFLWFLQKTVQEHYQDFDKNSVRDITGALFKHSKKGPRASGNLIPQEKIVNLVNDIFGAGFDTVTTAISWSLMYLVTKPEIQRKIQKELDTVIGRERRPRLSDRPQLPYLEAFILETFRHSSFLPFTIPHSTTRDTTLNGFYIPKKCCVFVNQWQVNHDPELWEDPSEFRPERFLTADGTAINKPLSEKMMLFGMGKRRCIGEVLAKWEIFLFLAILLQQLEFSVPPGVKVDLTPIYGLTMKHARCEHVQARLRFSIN

[13] = Elimination half life in Sprague-Dawley rat brain at 2 mg/kg, iv; assay type: ADME, organism-based; design: dose 2 mg/kg, route intravenous; conditions: read-out: beta t1/2 (converted); method in brief: as §3
[14] = tested on: Mus musculus; assay: Toxicity in mouse assessed as behavioral side effect at 30 mg/kg, po; assay type: organism-based; design: dose 30 mg/kg, route oral; conditions: in vivo
Method in brief: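 Group acute oral behavioral safety study in mice at 30 mg/kg p.o., scored for behavioral side effects.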

[15] = molecular target: Histamine receptor H3 (Macaca mulatta, UniProt Q865E1); assay: Displacement of [3H]N-alpha-methylhistamine from rhesus monkey histamine H3 receptor expressed in CHO cells; assay type: cell-based
Method in brief: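 Membranes from CHO cells stably expressing rhesus monkey H3 receptor. Competition binding against [3H]N-α-methylhistamine; Ki values are means of three or more determinations.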

[16] = Elimination half life in OF1 mouse brain at 10 mg/kg, po; assay type: ADME, organism-based; design: dose 10 mg/kg, route oral; conditions: read-out: beta t1/2 (converted); method in brief: as §5
[17] = Solubility of the compound in gastrointestinal tract simulation medium; assay type: physicochemical
[18] = Metabolic stability in guinea pig microsomes; assay type: ADME, Cavia porcellus, Microsome
Method in brief: (§6)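 Percentage biotransformation measured in vitro in liver microsomes of each species.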

[19] = Volume of distribution in Sprague-Dawley rat plasma at 2 mg/kg, iv; assay type: ADME, organism-based; design: dose 2 mg/kg, route intravenous
Method in brief: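 Male Sprague–Dawley rats received 2 mg/kg i.v. (0.5 mg/mL in saline) or 10 mg/kg p.o. (1.0 mg/mL in 0.5% MC/0.2% Tween80). Plasma and brain AUC0-inf were measured, and the B/P ratio was calculated from i.v. AUC0-inf.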

[20] = Volume of distribution in OF1 mouse plasma at 2 mg/kg, iv; assay type: ADME, organism-based; design: dose 2 mg/kg, route intravenous; method in brief: as §2
[21] = organism: Homo sapiens; assay: Inhibition of sigma 2 receptor (unknown origin) at 10 uM
Method in brief: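 CEREP selectivity panel: percent inhibition of control specific binding at 10 µM.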

[22] = Inhibition of CYP450 in human hepatocytes at > 100 uM; assay type: ADME, cell-based, Hepatocyte
[23] = tested on: Plasma; assay: Metabolic stability in rabbit plasma; assay type: ADME, cell-free, Oryctolagus cuniculus
Method in brief: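 Compound stability measured in plasma of each species in vitro.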

[24] = AUC (0 to infinity) in OF1 mouse brain at 2 mg/kg, iv; assay type: ADME, organism-based; design: time infinity, dose 2 mg/kg, route intravenous; method in brief: as §3
[25] = tested on: Mus musculus; assay: Autonomic toxicity in mouse at 10 to 30 mg/kg, po; assay type: organism-based; design: dose 10-30 mg/kg, route oral; conditions: in vivo
Method in brief: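 Acute oral behavioural safety evaluation in grouped mice at 0, 10 and 30 mg/kg p.o. Animals scored for behavioural, neurologic and autonomic signs.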

[26] = molecular target: Histamine H3 receptor (Homo sapiens, UniProt Q9Y5N1); assay: Displacement of [3H]N-alpha-methylhistamine from human histamine H3 receptor expressed in CHO cells; assay type: cell-based
[27] = tested on: Plasma; assay: Clearance in OF1 mouse plasma at 2 mg/kg, iv; assay type: ADME, organism-based; design: dose 2 mg/kg, route intravenous; conditions: in vivo; method in brief: as §3
[28] = Metabolic stability in dog microsomes; assay type: ADME, Canis lupus familiaris, Microsome; method in brief: as §6
[29] = tested on: Mus musculus; assay: Neurologic toxicity in mouse at 10 to 30 mg/kg, po; assay type: organism-based; design: dose 10-30 mg/kg, route oral; conditions: in vivo; method in brief: as §1
[30] = Elimination half life in Sprague-Dawley rat plasma at 10 mg/kg, po; assay type: ADME, organism-based; design: dose 10 mg/kg, route oral; conditions: read-out: beta t1/2 (converted); method in brief: as §5

Cytochrome P450 2C9, sequence (P11712 whole entry): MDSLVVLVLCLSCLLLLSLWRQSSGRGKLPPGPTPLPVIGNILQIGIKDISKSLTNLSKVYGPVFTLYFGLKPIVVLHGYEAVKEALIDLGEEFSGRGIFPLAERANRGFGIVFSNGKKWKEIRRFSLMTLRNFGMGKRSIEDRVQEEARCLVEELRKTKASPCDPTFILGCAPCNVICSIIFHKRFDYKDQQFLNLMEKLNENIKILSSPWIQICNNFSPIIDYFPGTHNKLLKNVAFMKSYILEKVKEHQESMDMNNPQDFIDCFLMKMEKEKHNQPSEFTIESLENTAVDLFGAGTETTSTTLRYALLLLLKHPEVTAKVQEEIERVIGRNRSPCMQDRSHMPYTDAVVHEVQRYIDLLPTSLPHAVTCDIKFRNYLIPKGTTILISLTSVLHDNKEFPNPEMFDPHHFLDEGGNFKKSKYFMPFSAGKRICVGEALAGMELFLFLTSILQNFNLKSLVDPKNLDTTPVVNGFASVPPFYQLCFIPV
Histamine H3 receptor, sequence (Q9Y5N1 whole entry): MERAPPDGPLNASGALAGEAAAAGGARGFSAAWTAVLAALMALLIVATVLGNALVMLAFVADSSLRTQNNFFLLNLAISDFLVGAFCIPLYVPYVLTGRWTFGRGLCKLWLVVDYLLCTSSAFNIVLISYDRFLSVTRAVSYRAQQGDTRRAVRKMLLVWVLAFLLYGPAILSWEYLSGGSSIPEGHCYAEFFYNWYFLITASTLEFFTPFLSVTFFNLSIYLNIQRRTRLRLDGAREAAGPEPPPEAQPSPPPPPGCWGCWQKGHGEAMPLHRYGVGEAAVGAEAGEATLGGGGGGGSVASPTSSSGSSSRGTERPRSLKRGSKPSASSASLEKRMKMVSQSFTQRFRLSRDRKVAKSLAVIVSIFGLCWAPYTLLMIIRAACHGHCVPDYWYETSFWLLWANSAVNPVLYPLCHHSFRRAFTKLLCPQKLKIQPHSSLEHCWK
Histamine receptor H3, sequence (Q865E1 whole entry): as the sequence (Q9Y5N1 whole entry) above, with D148N, A240G, V282A, A289T, T290A, V300A, H442Q counted along it

concentration at 0.25 h [2]: 11 µM | Kp [4]: 0.35 | half-life [5]: 4.3 h | concentration at 0.25 h [6]: 14 µM | AUC(0-inf) [7]: 0.7 µg·h/mL | concentration at 5 min [8]: 28 µM | AUC [9]: 3.2 µg·h/mL | inhibition (INH) [10]: Active | inhibition (INH) [12]: Active | half-life [13]: 3.6 h | Ki [15]: 0.97 nM | half-life [16]: 1.9 h | solubility [17]: > 2.5 mg/mL | Stability [18]: Stable | Vd [19]: 3.1 L/kg | Vd [20]: 3.5 L/kg | inhibition [21]: 53% | inhibition (INH) [22]: Not Active | Stability [23]: Stable | AUC(0-inf) [24]: 0.38 µg·h/mL | Ki [26]: 1 nM | clearance [27]: 1.8 L/h/kg | Stability [28]: Stable | half-life [30]: 3 h
SMILES: Cc1cc(N2CC[C@H](N3CCC[C@@H]3C)C2)ccc1NC(=O)C1CCOCC1
Activity [1]: Non-toxic | Activity [3]: Non-toxic | Activity [11]: Non-toxic | Activity [14]: Non-toxic | Activity [25]: Non-toxic | Activity [29]: Non-toxic
